Measurements reported in ChEMBL document CHEMBL2380293, “Design, synthesis, and biological evaluation of novel histone deacetylase 1 inhibitors through click chemistry” (Bioorg Med Chem Lett, 2013).
Activity calls are given as the source filed them. The calls are words filed in the database; no cut-off is given here.

Tests used:
[1] = tested on: BGC-823; assay: Growth inhibition of human BGC823 cells at 10 uM by MTT assay; type: functional, cell-based
Method in brief: (§1)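 MTT cell growth read-out, with SAHA as the positive control. GI50 values are means of three experiments. 10 μM was the concentration tested for scoring absence of activity.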

[2] = tested on: A-431; assay: Growth inhibition of human A431 cells at 10 uM by MTT assay; type: functional, cell-based; method in brief: as §1
[3] = tested on: HUVEC; assay: Growth inhibition of HUVEC at 10 uM by MTT assay; type: functional, cell-based; details: Homo sapiens; method in brief: as §1
[4] = tested on: DU-145; assay: Growth inhibition of human DU145 cells at 10 uM by MTT assay; type: functional, cell-based; method in brief: as §1
[5] = tested on: HT-1080; assay: Growth inhibition of human HT1080 cells at 10 uM by MTT assay; type: functional, cell-based; method in brief: as §1
[6] = tested on: A549; assay: Growth inhibition of human A549 cells by MTT assay; type: functional
[7] = biological target: T1, Histone deacetylase 1 (Homo sapiens, UniProt Q13547); assay: Inhibition of human recombinant HDAC1 incubated for 10 mins prior to substrate addition measured after 60 mins by spectrophotometric analysis
T1 sequence (Q13547 whole entry): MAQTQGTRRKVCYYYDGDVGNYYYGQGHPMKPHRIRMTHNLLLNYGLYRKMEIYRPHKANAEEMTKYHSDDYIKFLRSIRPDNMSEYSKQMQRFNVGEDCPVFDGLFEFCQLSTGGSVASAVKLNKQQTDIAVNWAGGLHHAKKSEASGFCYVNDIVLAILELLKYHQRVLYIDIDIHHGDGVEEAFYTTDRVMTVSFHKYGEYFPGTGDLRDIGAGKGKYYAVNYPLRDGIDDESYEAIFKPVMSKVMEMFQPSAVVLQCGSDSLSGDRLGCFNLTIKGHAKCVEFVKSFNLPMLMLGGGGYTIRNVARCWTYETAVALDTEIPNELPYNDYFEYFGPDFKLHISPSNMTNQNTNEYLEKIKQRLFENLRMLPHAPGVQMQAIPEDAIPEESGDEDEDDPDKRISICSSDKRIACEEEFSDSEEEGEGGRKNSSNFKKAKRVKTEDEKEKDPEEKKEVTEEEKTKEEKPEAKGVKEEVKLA

[8] = tested on: HeLa; assay: Growth inhibition of human HeLa cells at 10 uM by MTT assay; type: functional, cell-based; method in brief: as §1
[9] = tested on: A549; assay: Growth inhibition of human A549 cells at 10 uM by MTT assay; type: functional, cell-based; method in brief: as §1
[10] = biological target: T2, Histone deacetylase 7 (Homo sapiens) (UniProt Q8WUI4); assay: Inhibition of human recombinant HDAC7 at 10 uM incubated for 10 mins prior to substrate addition measured after 60 mins by spectrophotometric analysis
T2 sequence (whole entry): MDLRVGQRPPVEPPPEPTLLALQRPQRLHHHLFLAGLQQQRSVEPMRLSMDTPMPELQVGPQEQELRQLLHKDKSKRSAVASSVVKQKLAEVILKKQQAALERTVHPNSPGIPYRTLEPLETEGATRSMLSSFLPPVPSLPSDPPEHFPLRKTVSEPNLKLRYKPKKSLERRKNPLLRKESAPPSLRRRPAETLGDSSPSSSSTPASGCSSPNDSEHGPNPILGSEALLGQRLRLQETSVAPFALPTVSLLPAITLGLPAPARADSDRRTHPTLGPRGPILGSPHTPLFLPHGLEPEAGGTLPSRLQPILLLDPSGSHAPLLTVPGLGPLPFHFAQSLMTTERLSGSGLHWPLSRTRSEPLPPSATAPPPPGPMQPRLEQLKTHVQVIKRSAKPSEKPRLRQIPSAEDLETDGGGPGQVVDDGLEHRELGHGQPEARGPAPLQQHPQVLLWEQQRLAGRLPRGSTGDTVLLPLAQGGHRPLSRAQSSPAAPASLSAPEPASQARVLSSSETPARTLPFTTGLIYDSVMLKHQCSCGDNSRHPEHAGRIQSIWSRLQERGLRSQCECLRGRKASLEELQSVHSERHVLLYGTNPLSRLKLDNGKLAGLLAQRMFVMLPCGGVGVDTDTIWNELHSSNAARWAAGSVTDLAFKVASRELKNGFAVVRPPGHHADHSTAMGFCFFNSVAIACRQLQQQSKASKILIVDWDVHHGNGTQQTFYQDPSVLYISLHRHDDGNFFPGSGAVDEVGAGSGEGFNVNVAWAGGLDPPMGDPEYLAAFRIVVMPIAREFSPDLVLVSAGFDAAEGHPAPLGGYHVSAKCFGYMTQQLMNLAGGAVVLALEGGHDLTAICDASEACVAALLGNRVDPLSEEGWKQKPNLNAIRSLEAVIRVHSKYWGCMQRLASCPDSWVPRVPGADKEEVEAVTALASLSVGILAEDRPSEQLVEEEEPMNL
Method in brief: (§2)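 Enzyme IC50 values are means of three experiments, with SAHA run as the positive control. Absence of activity was judged at 10 μM.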

[11] = tested on: A-431; assay: Growth inhibition of human A431 cells by MTT assay; type: functional
[12] = tested on: BGC-823; assay: Growth inhibition of human BGC823 cells by MTT assay; type: functional
[13] = tested on: HT-1080; assay: Growth inhibition of human HT1080 cells by MTT assay; type: functional; method in brief: as §1
[14] = tested on: DU-145; assay: Growth inhibition of human DU145 cells by MTT assay; type: functional
[15] = biological target: T1, Histone deacetylase 1; assay: Inhibition of human recombinant HDAC1 at 10 uM incubated for 10 mins prior to substrate addition measured after 60 mins by spectrophotometric analysis; method in brief: as §2
[16] = tested on: HUVEC; assay: Growth inhibition of HUVEC by MTT assay; type: functional; details: Homo sapiens
[17] = tested on: HeLa; assay: Growth inhibition of human HeLa cells by MTT assay; type: functional

SMILES | growth inhibition (GI) [1] | growth inhibition (GI) [3] | IC50 [7] | growth inhibition (GI) [8] | growth inhibition (GI) [9] | inhibition [10] | GI50 ([13]; Homo sapiens, HT-1080) | GI50 [14] | further results
O=C(CCCCn1cc(-c2ccccc2)nn1)NO | inactive | inactive | 5130 nM | inactive |  |  |  |  | growth inhibition (GI) [2]: inactive; growth inhibition (GI) [4]: inactive; growth inhibition (GI) [5]: inactive; GI50 [6]: 7690 nM
COc1cc(Br)c(Cn2cc(CCCCC(=O)NO)nn2)cc1OC | inactive | inactive | 862 nM | inactive | inactive | inactive |  |  | growth inhibition (GI) [4]: inactive; growth inhibition (GI) [5]: inactive; GI50 [11]: 17300 nM
O=C(CCCCc1cn(Cc2ccccc2Br)nn1)NO | inactive |  | 3580 nM | inactive | inactive | inactive |  |  | growth inhibition (GI) [2]: inactive; growth inhibition (GI) [4]: inactive; growth inhibition (GI) [5]: inactive
O=C(CCCCc1cn(Cc2ccc(Cl)cc2)nn1)NO |  |  | 2210 nM |  |  | inactive |  |  | 
O=C(CCCCc1cn(Cc2ccc3ccccc3c2)nn1)NO |  | inactive | 107 nM | inactive | inactive | inactive | 4610 nM | 7230 nM | GI50 [12]: 6640 nM; GI50 [11]: 5680 nM
O=C(CCCCc1cn(Cc2ccc(F)cc2F)nn1)NO |  |  | 1220 nM |  |  | inactive |  |  | 
O=C(CCCCc1cn(Cc2ccc(F)cc2)nn1)NO |  |  | 645 nM |  |  | inactive |  |  | 
O=C(CCCCc1cn(Cc2ccccn2)nn1)NO |  |  | 2570 nM |  |  | inactive |  |  | 
O=C(CCCCCCC(=O)Nc1ccccc1)NO [VORINOSTAT] |  |  |  |  |  |  |  |  | GI50 [13]: 4870 nM
O=C(CCCCc1cn(Cc2ccccc2Cn2cc(CCCCC(=O)NO)nn2)nn1)NO |  |  | 807 nM |  |  | inactive |  |  | 
N#Cc1ccc(Cn2cc(CCCCC(=O)NO)nn2)cc1 |  |  | 701 nM |  |  | inactive |  |  | 
Cc1ccccc1Cn1cc(CCCCC(=O)NO)nn1 |  |  | 1050 nM |  |  | inactive |  |  | 
COc1ccc(Br)c(Cn2cc(CCCCC(=O)NO)nn2)c1 | inactive | inactive | 159 nM | inactive | inactive | inactive | 9940 nM | 5620 nM | growth inhibition (GI) [2]: inactive
O=C(CCCCc1cn(Cc2cccc(Br)c2)nn1)NO | inactive | inactive | 396 nM | inactive | inactive | inactive | 6650 nM |  | growth inhibition (GI) [2]: inactive; growth inhibition (GI) [4]: inactive
O=C(CCCCc1cn(Cc2c(Br)cc(Br)cc2Br)nn1)NO |  |  |  |  |  | inactive |  |  | inhibition [15]: inactive
O=C(CCCCc1cn(Cc2ccccc2)nn1)NO |  |  | 1680 nM |  |  | inactive |  |  | 
Cc1ccc(Cn2cc(CCCCC(=O)NO)nn2)cc1 |  |  | 440 nM |  |  | inactive |  |  | 
O=C(CCCCc1cn(Cc2ccc3c(c2)OCO3)nn1)NO |  |  | 1900 nM |  |  | inactive |  |  | 
O=C(CCCCc1cn(Cc2ccc(Oc3ccccc3)cc2)nn1)NO |  |  | 122 nM | inactive | inactive | inactive | 7690 nM | 4490 nM | GI50 [12]: 7770 nM; GI50 [11]: 9030 nM
COc1cc(Cn2cc(CCCCC(=O)NO)nn2)cc(OC)c1 | inactive | inactive | 252 nM | inactive | inactive | inactive | 8040 nM | 7890 nM | GI50 [11]: 6800 nM
O=C(CCCCc1cn(Cc2ccccc2F)nn1)NO |  |  | 1360 nM |  |  | inactive |  |  | 
CC(C)(C)c1ccc(Cn2cc(CCCCC(=O)NO)nn2)cc1 | inactive | inactive | 601 nM | inactive | inactive | inactive | 7370 nM | 7200 nM | growth inhibition (GI) [2]: inactive
O=C(CCCCc1cn(Cc2cccc(-c3ccccc3)c2)nn1)NO |  |  | 58 nM |  |  | inactive | 3140 nM | 1190 nM | GI50 [12]: 3050 nM; GI50 [16]: 1130 nM; GI50 [17]: 3850 nM; GI50 [6]: 1470 nM; GI50 [11]: 4650 nM
O=C(CCCCc1cn(Cc2ccc(Br)cc2)nn1)NO | inactive |  | 1600 nM | inactive | inactive | inactive |  | 7910 nM | growth inhibition (GI) [5]: inactive; GI50 [11]: 15400 nM
O=C(CCCCc1cn(Cc2ccc(F)c(Cl)c2)nn1)NO | inactive | inactive | 649 nM | inactive | inactive | inactive | 10200 nM |  | growth inhibition (GI) [4]: inactive
O=C(CCCCc1cn(Cc2ccc(C(F)(F)F)cc2)nn1)NO |  |  | 440 nM |  |  | inactive |  |  | 
O=C(CCCCc1cn(Cc2ccc3ccccc3n2)nn1)NO | inactive | inactive | 246 nM | inactive | inactive | inactive | 10200 nM | 4060 nM | growth inhibition (GI) [2]: inactive
O=C(CCCCc1cn(Cc2ccc(-c3ccccc3)cc2)nn1)NO |  |  | 202 nM |  |  | inactive | 2690 nM | 1210 nM | GI50 [12]: 1800 nM; GI50 [16]: 5480 nM; GI50 [17]: 3720 nM; GI50 [6]: 2150 nM; GI50 [11]: 2990 nM
COc1ccc(Cn2cc(CCCCC(=O)NO)nn2)cc1 |  |  | 1850 nM |  |  | inactive |  |  | 
Cc1cc(C)cc(Cn2cc(CCCCC(=O)NO)nn2)c1 | inactive | inactive | 269 nM | inactive | inactive | inactive | 8650 nM |  | growth inhibition (GI) [2]: inactive; growth inhibition (GI) [4]: inactive
